Screening data (PubChem BioAssay)
The list is not random: actives were taken first. Their share in the collection is about 3.5%.
MrgX1 allo act – allosterically activates human MrgX1 receptor signaling | B-score at 10 µM | 0.63% of 310,000 active | MrgX1-HEK293, Fluo-4 calcium flux, FDSS; stronger effect = higher value;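 active = plate-corrected calcium response at least 3 library SD above typical, normal starting fluorescence, not activating the receptor alone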;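 also: compound read alongside a low EC10 to EC30 dose of BAM8-22 agonist; peak minus trough fluorescence over baseline measured at the second addition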
Target sequence (Q96LB2 whole entry, looked up): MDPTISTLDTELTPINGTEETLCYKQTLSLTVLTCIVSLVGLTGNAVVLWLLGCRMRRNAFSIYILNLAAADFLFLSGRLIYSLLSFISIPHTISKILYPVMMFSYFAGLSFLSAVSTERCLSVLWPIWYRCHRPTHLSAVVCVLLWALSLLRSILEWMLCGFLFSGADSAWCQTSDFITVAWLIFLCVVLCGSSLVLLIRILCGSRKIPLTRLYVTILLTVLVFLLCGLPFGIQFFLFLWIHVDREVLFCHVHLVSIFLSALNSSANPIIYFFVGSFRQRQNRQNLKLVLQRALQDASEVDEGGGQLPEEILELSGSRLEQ
RGS4 block – inhibitors of human RGS4; B-score at 10 µM; P49798; HEK293 M3R/RGS4 inducible, Fluo-4 calcium flux; stronger effect = higher value; triggered by carbachol at its EC20; 0.45% of 310,000 active;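 active = B-score, a plate-corrected calcium signal, over three deviations above library mean, with baseline fluorescence within five deviations of library mean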;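 also: RGS4 expression induced by doxycycline in cells with stable M3 receptor; B-score is computed from the integrated fluorescence ratio over baseline after carbachol; higher B-score means a larger calcium signal and so more RGS4 inhibition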
Target sequence (P49798 whole entry, looked up): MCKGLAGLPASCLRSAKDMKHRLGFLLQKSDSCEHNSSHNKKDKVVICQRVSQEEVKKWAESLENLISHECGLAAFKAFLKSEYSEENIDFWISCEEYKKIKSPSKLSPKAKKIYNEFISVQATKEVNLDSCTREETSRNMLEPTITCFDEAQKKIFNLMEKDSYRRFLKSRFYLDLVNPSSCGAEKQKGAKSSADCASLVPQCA
RGS4 act – RGS4 potentiation or activation; 0.92% of 310,000 active; AID 463111; B-score at 10 µM; HEK293 M3R/inducible RGS4, carbachol calcium flux Fluo4; stronger effect = lower value;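 active = B-score of the integrated calcium signal more than 4 SD below the library mean, with starting fluorescence not abnormally high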;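 also: negative B-score means reduced calcium response which marks RGS4 activation or potentiation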
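Material: Inducible-RGS4 HEK293 cells carrying M3 receptor; also added: carbachol at ECmax as muscarinic agonist stimulus; incubation: compound preincubation 20 min at room temperature before agonist; signal: Fluo4-AM (2 µM) calcium-flux fluorescence, kinetic read; measure: integrated calcium ratio converted to B score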
MrgX1 antagonist – antagonists of human MrgX1 receptor; MRGX1-HEK293 calcium flux, Fluo-4, BAM8-22 antagonism; stronger effect = lower value; B-score at 10 µM; 1.3% of 310,000 active; AID 588676;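 active = calcium-response B-score plate-corrected more than 3 library SD below zero, starting fluorescence within 5 deviations, no agonist response on first addition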;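 also: peak minus trough fluorescence over baseline after final BAM8-22 challenge near maximal dose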
MrgX1 ag – agonists of human MrgX1 receptor; Q96LB2; MrgX1-HEK293 cells, Fluo-4 calcium fluorescence, agonist mode; stronger effect = higher value; B-score at 10 µM; 0.44% of 310,000 active;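 active = calcium response B-score plate-corrected fluorescence ratio at least 3 library SD, with starting fluorescence B-score inside 5 SD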
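Test system: HEK293 cells stably expressing human MrgX1 receptor; Input: fifteen thousand cells per well; Dosing: compound delivered in addition one of three; Schedule: overnight seeding, then 1 h dark dye loading; Technique: Fluo-4 NW calcium fluorescence; Measure: B-scored fluorescence response ratio; Controls: positive and negative controls per plate.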
An asterisk follows results filed as active.

How did O=C(Nc1ccccc1-c1nnc(SCc2ccc(Cl)cc2)o1)c1ccccc1 do in these assays?
MrgX1 allo act: inactive; RGS4 block: inactive; RGS4 act: inactive; MrgX1 antagonist: -7.1*; MrgX1 ag: inactive

Results for C/C(=N\NC(=O)c1cccnc1)c1cc2ccccc2o1 ?
MrgX1 allo act: inactive; RGS4 block: inactive; RGS4 act: inactive; MrgX1 antagonist: -7.6*; MrgX1 ag: inactive

Results for Cc1c(/C=N/NC(N)=O)c2ccccn2c1C(=O)c1ccncc1 ?
MrgX1 allo act: inactive; RGS4 block: inactive; RGS4 act: inactive; MrgX1 antagonist: inactive; MrgX1 ag: inactive

Results for COc1ccc(NC(=O)C(CC(=O)O)C(C)c2ccccc2)cc1 (stereo not given) ?
MrgX1 allo act: inactive; RGS4 block: inactive; RGS4 act: inactive; MrgX1 antagonist: inactive; MrgX1 ag: inactive

Results for Cc1cc(C)[n+](-c2ccc(C(C)C)cc2)c2[nH]c(=O)[nH]c(=O)c12 ?
MrgX1 allo act: inactive; RGS4 block: inactive; RGS4 act: -9*; MrgX1 antagonist: inactive; MrgX1 ag: inactive

How did CCCC(=O)NC(=S)Nc1ccccc1N1CCOCC1 do in these assays?
MrgX1 allo act: inactive; RGS4 block: inactive; RGS4 act: inactive; MrgX1 antagonist: -7.7*; MrgX1 ag: inactive

How did COc1cccc(Nc2c([N+](=O)[O-])cncc2[N+](=O)[O-])c1 do in these assays?
MrgX1 allo act: inactive; RGS4 block: inactive; RGS4 act: inactive; MrgX1 antagonist: inactive; MrgX1 ag: 31*

What do the screens show for `CCOc1ccc(CCNC(=O)c2ccc3c(=O)[nH]c4c(C(=O)NC(C)C)sc(=S)n4c3c2)cc1`?
MrgX1 allo act: inactive; RGS4 block: inactive; RGS4 act: inactive; MrgX1 antagonist: -9.2*; MrgX1 ag: inactive

How did c1ccc(CNc2ncnc3sc4c(c23)CCC4)nc1 do in these assays?
MrgX1 allo act: inactive; RGS4 block: inactive; RGS4 act: inactive; MrgX1 antagonist: inactive; MrgX1 ag: inactive

How did CC(C)CC(=O)Nc1cccc(C(=O)Nc2ccccc2C(=O)O)c1 do in these assays?
MrgX1 allo act: inactive; RGS4 block: inactive; RGS4 act: inactive; MrgX1 antagonist: inactive; MrgX1 ag: inactive

Results for Cc1onc(-c2ccccc2)c1C(=O)N1CCN(Cc2ccccc2)CC1 ?
MrgX1 allo act: inactive; RGS4 block: inactive; RGS4 act: inactive; MrgX1 antagonist: inactive; MrgX1 ag: inactive

How did O=[N+]([O-])c1ccc(-c2ccc(/C=N/Nc3nc(N4CCCCC4)nc(N4CCCCC4)n3)o2)cc1 do in these assays?
RGS4 block: inactive; RGS4 act: inactive

What do the screens show for `CC(CN1CCN(C/C=C/c2ccccc2)CC1)c1ccccc1` (stereo not given)?
MrgX1 allo act: inactive; RGS4 block: inactive; RGS4 act: inactive; MrgX1 antagonist: inactive; MrgX1 ag: inactive

What do the screens show for `Cc1cc2ccc3ccccc3c2cc1CN(C)C`?
MrgX1 allo act: inactive; RGS4 block: inactive; RGS4 act: inactive; MrgX1 antagonist: inactive; MrgX1 ag: inactive

What do the screens show for `COc1ccc(CCN2C(=NC(=O)CCC(=O)O)SC3CS(=O)(=O)CC32)cc1OC` (stereo not given)?
MrgX1 allo act: inactive; RGS4 block: inactive; RGS4 act: inactive; MrgX1 antagonist: -5.2*; MrgX1 ag: inactive

What do the screens show for `COc1ccc(OC)c(C2C(C#N)=C(N)Oc3c2c(C)nn3-c2ccc(C)cc2)c1` (stereo not given)?
MrgX1 allo act: inactive; RGS4 block: inactive; RGS4 act: inactive; MrgX1 antagonist: inactive; MrgX1 ag: inactive

How did O=C(/C=C/c1c(Cl)cccc1Cl)NCCCn1ccnc1 do in these assays?
MrgX1 allo act: inactive; RGS4 block: inactive; RGS4 act: inactive; MrgX1 antagonist: inactive; MrgX1 ag: inactive

What do the screens show for `CC[n+]1c(/C=C/N(C)c2ccccc2)oc2ccc(F)cc21`?
MrgX1 allo act: inactive; RGS4 block: inactive; RGS4 act: inactive; MrgX1 antagonist: -4.7*; MrgX1 ag: inactive

Results for CN(C)CCOC(C)(c1ccccc1)c1ccccn1 (stereo not given) ?
MrgX1 allo act: inactive; RGS4 block: inactive; RGS4 act: inactive; MrgX1 antagonist: inactive; MrgX1 ag: inactive

What do the screens show for `CCOC(=O)CSc1nc2c(sc(=S)n2-c2ccccc2OC)c(=O)n1Cc1ccco1`?
MrgX1 allo act: inactive; RGS4 block: inactive; RGS4 act: inactive; MrgX1 antagonist: inactive; MrgX1 ag: 40*

How did CCOC(=O)c1ccc(N2C(=O)C3CC=CCC3C2=O)cc1 (stereo not given) do in these assays?
MrgX1 allo act: inactive; RGS4 block: inactive; RGS4 act: inactive; MrgX1 antagonist: inactive; MrgX1 ag: inactive

What do the screens show for `CC(=O)Nc1ccc2[nH]c3ccccc3c2c1`?
MrgX1 allo act: inactive; RGS4 block: inactive; RGS4 act: inactive; MrgX1 antagonist: inactive; MrgX1 ag: inactive

Results for Cc1nc(N/N=C/c2ccccc2)nc(N(C)c2ccccc2)c1[N+](=O)[O-] ?
MrgX1 allo act: inactive; RGS4 block: inactive; RGS4 act: inactive; MrgX1 antagonist: -7.6*; MrgX1 ag: inactive

Results for O=C(NC1CCCCC1)C1COc2ccccc2O1 (stereo not given) ?
MrgX1 allo act: inactive; RGS4 block: inactive; RGS4 act: -7.6*; MrgX1 antagonist: inactive; MrgX1 ag: inactive

Results for O=C(CSc1nnc(-c2ccc(OC(F)F)cc2)o1)NC(=O)NCc1ccco1 ?
MrgX1 allo act: inactive; RGS4 block: inactive; RGS4 act: inactive; MrgX1 antagonist: inactive; MrgX1 ag: inactive

How did Cc1[nH]n(-c2ccccc2)c(=O)c1C(C[N+](=O)[O-])c1ccccc1Cl (stereo not given) do in these assays?
MrgX1 allo act: inactive; RGS4 block: inactive; RGS4 act: inactive; MrgX1 antagonist: inactive; MrgX1 ag: 46*

What do the screens show for `Cc1cc(C)cc(NC(=O)Nc2ccc3c(c2)N(C)C(=O)CS3)c1`?
MrgX1 allo act: inactive; RGS4 block: inactive; RGS4 act: inactive; MrgX1 antagonist: inactive; MrgX1 ag: inactive

Results for COc1ccc(C(=O)NN2CCCCC2)cc1OC ?
MrgX1 allo act: inactive; RGS4 block: inactive; RGS4 act: inactive; MrgX1 antagonist: -5*; MrgX1 ag: inactive

How did CCN(CC)CCOC(=O)c1ccc(NC(=O)/C=C/c2cccs2)cc1 do in these assays?
MrgX1 allo act: inactive; RGS4 block: inactive; RGS4 act: -7.1*; MrgX1 antagonist: inactive; MrgX1 ag: inactive

Results for O=[N+]([O-])c1cccc(-c2cn3nc(-c4ccccc4)c(-c4ccccc4)nc3n2)c1 ?
MrgX1 allo act: inactive; RGS4 block: inactive; RGS4 act: inactive; MrgX1 antagonist: inactive; MrgX1 ag: inactive

How did Cc1ccc(NC(=S)NCC(C)CSc2ccc(Cl)cc2)cc1 (stereo not given) do in these assays?
MrgX1 allo act: inactive; RGS4 block: inactive; RGS4 act: inactive; MrgX1 antagonist: inactive; MrgX1 ag: inactive
